In ChEMBL document CHEMBL4152203, “Antiproliferative hydrogen sulfide releasing evodiamine derivatives and their apoptosis inducing properties” (Eur J Med Chem, 2018):
Calls of active or inactive are those of the source. No cut-off for these calls is given here.

Legend:
Bel-7402 = experiment: Antiproliferative activity against human Bel7402 cells after 72 hrs by MTT assay; assay type: functional, cell-based; conditions: Bel-7402, 72 h
Summary of the method: (§1)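 Cells seeded and pre-incubated 24 h at 37 °C, 5% CO2, then exposed to compounds for 72 h. MTT (5 mg/mL stock) added for 4 h, formazan dissolved in DMSO for 10 min at room temperature, absorbance read at 570 nm. 0.1% DMSO as negative and 5-FU as positive reference. IC50 derived from inhibition ratios; mean ± SD of three independent experiments.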

MCF7 = experiment: Antiproliferative activity against human MCF7 cells after 72 hrs by MTT assay; assay type: functional, cell-based; conditions: MCF7, 72 h; summary of the method: as §1
Caco-2 = experiment: Antiproliferative activity against human Caco2 cells after 72 hrs by MTT assay; assay type: functional, cell-based; conditions: Caco-2, 72 h; summary of the method: as §1
HL-60 [1] = experiment: Antiproliferative activity against human HL60 cells after 72 hrs by MTT assay; assay type: functional, cell-based; conditions: HL-60, 72 h; summary of the method: as §1
HL-60 [2] = experiment: Cell cycle arrest in human HL60 cells assessed as accumulation at G1 phase at 0.3 uM after 48 hrs by propidium iodide/RNase A staining-based flow cytometric analysis (reference value: 65.75%); assay type: functional
HL-60 [3] = experiment: Cell cycle arrest in human HL60 cells assessed as accumulation at S phase at 0.3 uM after 48 hrs by propidium iodide/RNase A staining-based flow cytometric analysis (reference value: 24.06%); assay type: functional
HL-60 [4] = experiment: Cell cycle arrest in human HL60 cells assessed as accumulation at G2/M phase at 0.3 uM after 48 hrs by propidium iodide/RNase A staining-based flow cytometric analysis (reference value: 10.19%); assay type: functional
HL-60 [5] = experiment: Cell cycle arrest in human HL60 cells assessed as accumulation at G1 phase at 0.6 uM after 48 hrs by propidium iodide/RNase A staining-based flow cytometric analysis (reference value: 65.75%); assay type: functional
HL-60 [6] = experiment: Cell cycle arrest in human HL60 cells assessed as accumulation at S phase at 0.6 uM after 48 hrs by propidium iodide/RNase A staining-based flow cytometric analysis (reference value: 24.06%); assay type: functional
HL-60 [7] = experiment: Cell cycle arrest in human HL60 cells assessed as accumulation at G1 phase at 1.2 uM after 48 hrs by propidium iodide/RNase A staining-based flow cytometric analysis (reference value: 65.75%); assay type: functional
HL-60 [8] = experiment: Cell cycle arrest in human HL60 cells assessed as accumulation at S phase at 1.2 uM after 48 hrs by propidium iodide/RNase A staining-based flow cytometric analysis (reference value: 24.06%); assay type: functional
HL-60 [9] = experiment: Cell cycle arrest in human HL60 cells assessed as accumulation at G2/M phase at 1.2 uM after 48 hrs by propidium iodide/RNase A staining-based flow cytometric analysis (reference value: 10.19%); assay type: functional
HL-60 [10] = experiment: Induction of apoptosis in human HL60 cells assessed as early apoptotic cells at 0.3 uM after 48 hrs by Annexin V-FITC/propidium iodide staining-based flow cytometric analysis (reference value: 1.11%); assay type: functional
HL-60 [11] = experiment: Induction of apoptosis in human HL60 cells assessed as necrotic cells at 0.3 uM after 48 hrs by Annexin V-FITC/propidium iodide staining-based flow cytometric analysis (reference value: 0.02%); assay type: functional
HL-60 [12] = experiment: Induction of apoptosis in human HL60 cells assessed as viable cells at 0.6 uM after 48 hrs by Annexin V-FITC/propidium iodide staining-based flow cytometric analysis (reference value: 95.56%); assay type: functional; conditions: HL-60, 48 h, read-out: Activity
HL-60 [13] = experiment: Induction of apoptosis in human HL60 cells assessed as early apoptotic cells at 0.6 uM after 48 hrs by Annexin V-FITC/propidium iodide staining-based flow cytometric analysis (reference value: 1.11%); assay type: functional
HL-60 [14] = experiment: Induction of apoptosis in human HL60 cells assessed as necrotic cells at 0.6 uM after 48 hrs by Annexin V-FITC/propidium iodide staining-based flow cytometric analysis (reference value: 0.02%); assay type: functional
HL-60 [15] = experiment: Induction of apoptosis in human HL60 cells assessed as necrotic cells at 1.2 uM after 48 hrs by Annexin V-FITC/propidium iodide staining-based flow cytometric analysis (reference value: 0.02%); assay type: functional
HL-60 [16] = experiment: Induction of apoptosis in human HL60 cells assessed as apoptotic cells after 48 hrs by Annexin V-FITC/propidium iodide staining-based flow cytometric analysis; assay type: functional, cell-based
HL-60 [17] = experiment: Induction of mitochondrial membrane potential loss in human HL60 cells assessed as cell population with intact mitochondrial membrane potential at 0.3 uM after 48 hrs by JC1 staining-based flow cytometry analysis (reference value: 92.35%); assay type: functional
HL-60 [18] = experiment: Induction of mitochondrial membrane potential loss in human HL60 cells assessed as cell population with mitochondrial membrane potential collapse at 0.6 uM after 48 hrs by JC1 staining-based flow cytometry analysis (reference value: 7.65%); assay type: functional
HL-60 [19] = experiment: Induction of mitochondrial membrane potential loss in human HL60 cells assessed as cell population with intact mitochondrial membrane potential at 0.6 uM after 48 hrs by JC1 staining-based flow cytometry analysis (reference value: 92.35%); assay type: functional
HL-60 [20] = experiment: Induction of apoptosis in human HL60 cells assessed as morphological changes by measuring chromatin condensation at 0.3 to 1.2 uM after 48 hrs by Hoechst 33258 staining-based fluorescence microscopic analysis; assay type: functional, cell-based
Summary of the method: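 HL-60 pre-incubated 24 h, then treated 48 h with 0, 0.3, 0.6 or 1.2 μM compound or vehicle. Cells were harvested, washed twice in PBS, stained with Hoechst 33258 (2 mg/mL in PBS) for 15 min at room temperature in darkness, washed, mounted and examined by fluorescence microscopy with a DAPI filter.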

HL-60 [21] = experiment: Induction of apoptosis in human HL60 cells assessed as downregulation of Bcl2 expression at 0.3 to 1.2 uM after 48 hrs by Western blot analysis; assay type: functional, cell-based
Summary of the method: (§2)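 HL-60 treated in triplicate with 0.3, 0.6 or 1.2 μM compound; exposure is 72 h in the methods and 48 h in the legend. Lysates were run on 10% SDS-PAGE, transferred to nitrocellulose, blocked in 5% milk, and probed overnight at 4 °C with monoclonal antibodies (Bcl-2, Bax, cytochrome c, caspase-9/-3, p53, cyclin B1, cdc2). ECL detection; densitometry relative to GAPDH.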

HL-60 [22] = experiment: Induction of apoptosis in human HL60 cells assessed as upregulation of caspase3 level at 0.3 to 1.2 uM after 48 hrs by Western blot analysis; assay type: functional, cell-based; summary of the method: as §2
HL-60 [23] = experiment: Induction of apoptosis in human HL60 cells assessed as upregulation of caspase9 level at 0.3 to 1.2 uM after 48 hrs by Western blot analysis; assay type: functional, cell-based; summary of the method: as §2
HL-60 [24] = experiment: Induction of apoptosis in human HL60 cells assessed as increase in cytosolic cytochrome c level at 0.3 to 1.2 uM after 48 hrs by Western blot analysis; assay type: functional, cell-based; summary of the method: as §2
HL-60 [25] = experiment: Induction of apoptosis in human HL60 cells assessed as decrease in cyclin B1 protein expression level at 0.3 to 1.2 uM after 48 hrs by Western blot analysis; assay type: functional, cell-based; summary of the method: as §2
HL-60 [26] = experiment: Induction of mitochondrial membrane potential loss in human HL60 cells assessed as cell population with intact mitochondrial membrane potential at 1.2 uM after 48 hrs by JC1 staining-based flow cytometry analysis (reference value: 92.35%); assay type: functional
HL-60 [27] = experiment: Induction of apoptosis in human HL60 cells assessed as increase in p53 protein level at 0.3 to 1.2 uM after 48 hrs by Western blot analysis; assay type: functional, cell-based; summary of the method: as §2

Work on `CN1c2ccccc2C(=O)N2CCc3c(n(CCCCC(=O)OCCCCOc4ccc(-c5cc(=S)ss5)cc4)c4ccccc34)C21` (stereo not given) yielded an IC50 (Bel-7402) of 48.9 µM, an IC50 (MCF7) of 44.8 µM and an IC50 (Caco-2) of 2.02 µM. For the same molecule, the IC50 (HL-60 [1]) was 0.58 µM, the Activity (HL-60 [2]) was 47.1% and the Activity (HL-60 [3]) was 41.49%. For the same molecule, the Activity (HL-60 [4]) was 11.41%, the Activity (HL-60 [5]) was 38.55% and the Activity (HL-60 [6]) was 41.81%. The Activity (HL-60 [7]) was 35.32%, the Activity (HL-60 [8]) was 42.66% and the Activity (HL-60 [9]) was 22.02%. The Activity (HL-60 [10]) was 4.53%, the Activity (HL-60 [11]) was 0.06% and the viability at 0.6 µM (HL-60 [12]) was 64.5%. The Activity (HL-60 [13]) was 15.56%, the Activity (HL-60 [14]) was 0.48% and the Activity (HL-60 [15]) was 0.11%. The Activity (HL-60 [16]) was “Dose-dependent effect”, the Activity (HL-60 [17]) was 86.67% and the Activity (HL-60 [18]) was 21.32%. For the same molecule, the Activity (HL-60 [19]) was 78.68%, the Activity (HL-60 [20]) was “Active” and the Activity (HL-60 [21]) was “Active”. For the same molecule, the Activity (HL-60 [22]) was “Active”, the Activity (HL-60 [23]) was “Active” and the Activity (HL-60 [24]) was “Active”. The Activity (HL-60 [25]) was “Active”, the Activity (HL-60 [26]) was 64.99% and the Activity (HL-60 [27]) was “Active”.
